Screening results deposited in PubChem BioAssay by Johns Hopkins Ion Channel Center.
A selection: hits, their analogues and other compounds. The true share with any hit is near 3.7%.
hERG rescue: hERG rescue from dofetilide block, primary screen, cell-based, CHO-hERG, FluxOR thallium flux, dofetilide IC70; AID 1511, 2009; 310,000 tested, 0.51% active; dofetilide IC70 present; activation (rescue from dofetilide block), less the hit threshold, % at 10 µM; Voltage-gated inwardly rectifying potassium channel KCNH2 (Homo sapiens), Q12809;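 active = activation above the mean of controls blocked by dofetilide plus 5 SD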;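 note: thallium influx through hERG after potassium depolarization seen as dye fluorescence rise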
KCNQ1 inh: inhibitors of human KCNQ1 channel, primary screen, cell-based, thallium flux, high-throughput. Potassium voltage-gated channel subfamily KQT member 1 (Homo sapiens), P51787. CHO-K1 KCNQ1, FluxOR thallium flux fluorescence; active compounds read high. B-score at 10 µM. 310,000 tested, 1.3% active. AID 2642, 2010;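 active = compounds whose thallium flux B-score, printed positive for inhibition, exceeds three library SD while starting fluorescence stays within three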;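 note: channel opened by potassium depolarization with thallium stimulus after 20 min compound exposure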
KCNQ1 pot: potentiators or activators of KCNQ1 channel, primary screen, cell-based, thallium flux, high-throughput. B-score at 10 µM. AID 2648, 2010. 310,000 tested, 0.35% active. CHO-K1 KCNQ1, thallium flux FluxOR fluorescence; active compounds read high;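 active = fluorescence ratio B-score, a plate-corrected score, at least three library SD, with initial intensity B-score within 5 SD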
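assay system = CHO-K1 cells stably expressing KCNQ1 | medium = assay buffer, equal DMSO in all wells | timing = 37 °C overnight plating, 90-min dark dye load, 20-min compound pretreatment | measured by = kinetic FluxOR thallium fluorescence, 10-s 1-Hz baseline, 110-s post-stimulus read | measure = fluorescence change relative to baseline, converted to B score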
Kir21 inh: inhibitors of mouse Kir2.1 inward-rectifier potassium channel; B-score at 10 µM; 310,000 tested, 0.85% active; HEK293-Kir2.1, FluxOR thallium flux fluorescence; active compounds read low; Inward rectifier potassium channel 2 (Mus musculus), P35561;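 active = fluorescence ratio B-score at or below minus 3 SD of library scores, with starting-brightness B-score within 2 SD, cut at about -4.2 in these data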;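 note: channel flux triggered by added potassium and thallium sulfate stimulus; B-score of peak minus minimum fluorescence over baseline after thallium stimulus; more negative B-score means stronger Kir2.1 block with less thallium influx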
KCNK9 inh: KCNK9 potassium channel inhibitors, primary screen, HEK293 cells, thallium flux | Potassium channel subfamily K member 9 (Homo sapiens), Q9NPC2 | FluxOR thallium flux fluorescence; active compounds read low | B-score at 10 µM | 310,000 tested, 1.2% active | AID 488922, 2010;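 active = ratio B-score over 3 SD below the library mean, with starting fluorescence within 5 SD of its mean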;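 note: negative B-score means less thallium flux so channel inhibition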
KCNK3 block: human KCNK3 channel inhibitors, primary screen, CHO cells, FluxOR thallium flux, B-score; AID 602410, 2012; B-score at 10 µM; 340,000 tested, 0.84% active; Potassium channel subfamily K member 3 (Homo sapiens), O14649; FluxOR fluorescence; active compounds read low;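 active = B-score under library mean minus 4 SD, starting fluorescence ratio at most library mean plus 5 SD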;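 note: more negative B-score means stronger inhibition of thallium flux through KCNK3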
KCNQ1 block val: KCNQ1 potassium channel inhibitors, confirmation, cell-based, Tl flux, duplicate | shares compounds with KCNQ1 inh | KCNQ1 cell line, FluxOR thallium flux fluorescence | inhibition, % at 10 µM | 1,600 tested, 93% active | AID 588353, 2011;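 active = primary screen active, with duplicate mean exceeding buffer control mean plus 3 SD of buffer wells, cut at about 28% in these data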
CHO KCNQ1 ctr: thallium flux effects in parental CHO cells, counter-screen for KCNQ1 inhibitor project, cell-based, Tl flux. parental CHO-K1, FluxOR thallium flux fluorescence ratio; active compounds read low; zero means no signal rise above baseline. fluorescence ratio (Tl flux) at 10 µM. shares compounds with KCNQ1 inh. 1,600 tested, 21% active. AID 588366, 2011;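 active = mean of duplicate thallium-flux fluorescence ratios in parental host cells more than 5 SD below the buffer control mean, cut at about 0.38 in these data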;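 note: ratio is peak minus minimum fluorescence divided by baseline fluorescence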
KCNQ1 ephys val: KCNQ1 channel inhibitors, confirmation, orthogonal assay, cell-based, automated electrophysiology | 490 tested, 20% active | shares compounds with KCNQ1 inh | KCNQ1-CHO cells, automated patch clamp current | calls only at 10 µM;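 active = KCNQ1 current drop exceeding 3 SD of negative control wells, seen in both duplicate runs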;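 note: steady state current during a 2 s step from -80 to +40 mV; negative values mean current inhibition and positive values mean potentiation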
KCNQ2 inh: KCNQ2 channel inhibition, selectivity assay for KCNQ1 inhibitor project, cell-based | shares compounds with KCNQ1 inh | KCNQ2 cells, FluxOR thallium flux fluorescence | inhibition, % at 10 µM | 1,600 tested, 71% active;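 active = mean percent inhibition of the KCNQ2 thallium signal more than 5 SD above the buffer-only control wells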;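 note: KCNQ2 expressed in CHO cells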
KCNQ1-KCNE1 inh: KCNQ1/KCNE1 channel inhibition, selectivity assay for KCNQ1 inhibitor project, CHO-K1 cells, thallium flux, FluxOR | shares compounds with KCNQ1 inh | 1,600 tested, 77% active | inhibition, % at 10 µM | AID 652147, 2013 | FluxOR thallium flux fluorescence;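 active = mean percent inhibition of duplicate wells above the buffer-only control mean plus 3 SD of those controls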
KCNK9 block conf: KCNK9 potassium channel inhibitors, confirmation, HEK293 cells, thallium flux, duplicate | shares compounds with KCNK9 inh | FluxOR thallium flux fluorescence | inhibition, % at 10 µM | 4,900 tested, 43% active;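 active = thallium signal inhibited by more than 5 SD of the compound-free buffer control wells, on both duplicate plates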
Kir21 sel: mouse Kir2.1 channel inhibition, confirmation, selectivity assay for KCNK9 modulator project, cell-based, HEK293, thallium flux; Kir2.1 cells, FluxOR thallium flux fluorescence; shares compounds with KCNK9 inh; inhibition, % at 10 µM; 4,900 tested, 4% active; AID 492993, 2010;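 active = thallium signal drop more than 5 SD beyond the mean of the no-compound control wells, seen in both duplicate plates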;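 note: signal is fluorescence rise after thallium addition divided by baseline fluorescence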
KCNK9 uninduced: thallium flux in non-induced HEK293 cells, confirmation, counter-screen for KCNK9 inhibitor project, cell-based, second counter screen, non-induced KCNK9-HEK293. shares compounds with KCNK9 inh. FluxOR thallium flux. inhibition, % at 10 µM. 4,900 tested, 40% active. AID 492997, 2010;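 active = thallium signal drop beyond 5 SD of the untreated control mean, on both duplicate plates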
KCNK3 confirm: retest of human KCNK3 channel inhibitors, confirmation, CHO cells, FluxOR thallium flux, triplicate | ratio percent of control, % at 10 µM | shares compounds with KCNK3 block | FluxOR fluorescence; 0% buffer, 100% carvedilol maximal block | AID 651638, 2012 | 2,400 tested, 99% active;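 active = ratio percent of control, averaged over triplicates, above buffer control mean plus 5 SD, cut at about 64% in these data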;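 note: ratio is the fluorescence rise from min to max over baseline after thallium stimulus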
KCNK3 uninduced: thallium flux inhibition in non-induced cells, primary screen, counter-screen for KCNK3 inhibitor project, cell-based, non-induced KCNK3 line, FluxOR thallium, triplicate. non-induced KCNK3 parental cells; active compounds read low. AID 651747, 2012. shares compounds with KCNK3 block. thallium flux ratio (lower = more inhibition) at 10 µM. 2,400 tested, 40% active;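 active = thallium flux ratio, averaged over three wells, more than 5 SD below the buffer control mean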;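 note: host cells are CHO cells without KCNK3 induction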
Numbers stand for hits.

What do the screens show for `CCCCNC(=S)Nc1ccc(SC(F)F)cc1`?
hERG rescue: inactive; KCNQ1 inh: 8; KCNQ1 pot: inactive; Kir21 inh: inactive; KCNK9 inh: -7.7; KCNK3 block: -10; KCNQ1 block val: 91; CHO KCNQ1 ctr: inactive; KCNQ1 ephys val: active; KCNQ2 inh: inactive; KCNQ1-KCNE1 inh: 61%; KCNK3 confirm: 121; KCNK3 uninduced: 0.15

How did CCN(C(=O)c1cc2c(s1)-c1ccccc1OC2)c1cc(OC)ccc1OC do in these assays?
hERG rescue: inactive; KCNQ1 inh: 7; KCNQ1 pot: inactive; Kir21 inh: inactive; KCNK9 inh: -17; KCNK3 block: -14; KCNQ1 block val: 110; CHO KCNQ1 ctr: 0.37; KCNQ2 inh: 96%; KCNQ1-KCNE1 inh: 185%; KCNK9 block conf: 68%; Kir21 sel: inactive; KCNK9 uninduced: 32%; KCNK3 confirm: 132; KCNK3 uninduced: 0.12

What do the screens show for `CCCOc1ccc(CNC(=O)c2ccc3c(c2)N(CC)CCS3)cc1`?
hERG rescue: inactive; KCNQ1 inh: inactive; KCNQ1 pot: inactive; Kir21 inh: inactive; KCNK9 inh: inactive; KCNK3 block: inactive; KCNK9 block conf: inactive; Kir21 sel: inactive; KCNK9 uninduced: inactive

Results for CCN1C(=O)[C@H]2[C@@H](c3ccc(-c4ccc(OC)cc4)c(OC)c3)N[C@@](CC(C)C)(C(=O)OC)[C@H]2C1=O ?
KCNK3 block: inactive

What do the screens show for `Cc1c(C(=O)Nc2cccc(Cl)c2)c2ccccn2c1CCc1ccncc1`?
hERG rescue: inactive; KCNQ1 inh: 9; KCNQ1 pot: inactive; Kir21 inh: inactive; KCNK9 inh: inactive; KCNK3 block: -10; KCNQ1 block val: 159; CHO KCNQ1 ctr: 0.36; KCNQ2 inh: 123%; KCNQ1-KCNE1 inh: active; KCNK3 confirm: 134; KCNK3 uninduced: 0.12

Results for CC(C)=CCc1c2c(c3occ(-c4ccc(O)cc4)c(=O)c3c1O)C=CC(C)(C)O2 ?
hERG rescue: inactive; KCNQ1 inh: inactive; KCNQ1 pot: inactive; Kir21 inh: inactive; KCNK9 inh: inactive; KCNK3 block: inactive

What do the screens show for `O=C1CCCc2nc(N3CCN(C(c4ccccc4)c4ccccc4)CC3)ncc21`?
hERG rescue: inactive; KCNQ1 inh: 8; KCNQ1 pot: inactive; Kir21 inh: inactive; KCNK9 inh: inactive; KCNK3 block: -8.8; KCNQ1 block val: 96; CHO KCNQ1 ctr: inactive; KCNQ1 ephys val: inactive; KCNQ2 inh: 108%; KCNQ1-KCNE1 inh: 165%; KCNK3 confirm: 119; KCNK3 uninduced: 0.14

What do the screens show for `O=C(NCc1cccc(Cl)c1)c1cc(COc2ccc3ncccc3c2)on1`?
hERG rescue: inactive; KCNQ1 inh: 13; KCNQ1 pot: inactive; Kir21 inh: inactive; KCNK9 inh: inactive; KCNK3 block: -13; KCNQ1 block val: 93; CHO KCNQ1 ctr: 0.33; KCNQ2 inh: 100%; KCNQ1-KCNE1 inh: active; KCNK3 confirm: 126; KCNK3 uninduced: inactive

How did O=C(Cc1cccs1)NCCSc1c(-c2ccc(Cl)cc2)[nH]c2ccccc12 do in these assays?
hERG rescue: inactive; KCNQ1 inh: 19; KCNQ1 pot: inactive; Kir21 inh: inactive; KCNK9 inh: -14; KCNK3 block: -14; KCNQ1 block val: 134; CHO KCNQ1 ctr: 0.35; KCNQ2 inh: 124%; KCNQ1-KCNE1 inh: 186%; KCNK9 block conf: 54%; Kir21 sel: inactive; KCNK9 uninduced: 32%; KCNK3 confirm: 132; KCNK3 uninduced: 0.15

Results for O=C(O)c1ccccc1C(=O)Nc1ccc(Oc2cccc3ccccc23)cc1 ?
hERG rescue: inactive; KCNQ1 inh: inactive; KCNQ1 pot: inactive; Kir21 inh: inactive; KCNK9 inh: inactive; KCNK3 block: inactive

What do the screens show for `CCN1C(=O)/C(=C\c2ccc(-c3ccc([N+](=O)[O-])cc3OC)o2)SC1=Nc1cccc(C(=O)O)c1`?
hERG rescue: inactive; KCNQ1 inh: inactive; KCNQ1 pot: inactive; Kir21 inh: inactive; KCNK9 inh: inactive; KCNK3 block: inactive; KCNK9 block conf: inactive; Kir21 sel: inactive; KCNK9 uninduced: inactive
